In ChEMBL document CHEMBL1125457, “Inhibitors of acyl-CoA:cholesterol acyltransferase. 1. Identification and structure-activity relationships of a novel series of fatty acid anilide hypocholesterolemic agents” (J Med Chem, 1992):
pIC50: −log10 of the molar value.

Legend:
[1] = biological target: T1, O-acyltransferase (Oryctolagus cuniculus, UniProt G1SFD9); experiment: In vitro inhibition of acyl coenzyme A:cholesterol acyltransferase, in intestinal microsomes isolated from cholesterol-fed rabbits; design: species or system Intestine
Summary of the method: (§1)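 Rabbit intestinal mucosa scraped, washed, homogenized in phosphate/KCl/EDTA/sucrose buffer; microsomes pelleted at 100000g and stored at -70 °C. Microsomes (0.3 mg protein) with BSA (0.5 mg) and inhibitor in DMSO/Tween-20 preincubated 5 min at 37 °C. [1-14C]oleoyl-CoA (10 nmol, 0.05 μCi) then added for 5 min. Cholesteryl oleate extracted, separated by TLC and counted by scintillation. Four dilutions per compound, in triplicate.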

[2] = species on record: Rattus norvegicus; experiment: Percent change in high density lipoprotein (HDL-cholesterol in cholesterol-fed rats.; assay type: functional
Summary of the method: (§2)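 Rats fed ad libitum for 1 week on a diet with peanut oil (5.5%), cholesterol (1.5%) and cholic acid (0.3%), with compound mixed in at 0.05% of the diet. Sacrificed in the fed state. Plasma total and/or HDL cholesterol measured as percent change versus cholesterol-fed controls. Significance by ANOVA followed by Fisher's multiple range test, p < 0.05.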

[3] = species on record: Rattus norvegicus; experiment: Percent change in total cholesterol (TC) in cholic acid (0.3%) -cholesterol (1.5%) -peanut oil(5.5%) -fed rats.; assay type: functional; summary of the method: as §2
[4] = biological target: T1, O-acyltransferase; experiment: Tested in vitro to inhibit Acyl coenzyme A:cholesterol acyltransferase in intestinal microsomes isolated from cholesterol-fed rabbits.; design: species or system Intestine; summary of the method: as §1

T1 sequence (G1SFD9 1-524): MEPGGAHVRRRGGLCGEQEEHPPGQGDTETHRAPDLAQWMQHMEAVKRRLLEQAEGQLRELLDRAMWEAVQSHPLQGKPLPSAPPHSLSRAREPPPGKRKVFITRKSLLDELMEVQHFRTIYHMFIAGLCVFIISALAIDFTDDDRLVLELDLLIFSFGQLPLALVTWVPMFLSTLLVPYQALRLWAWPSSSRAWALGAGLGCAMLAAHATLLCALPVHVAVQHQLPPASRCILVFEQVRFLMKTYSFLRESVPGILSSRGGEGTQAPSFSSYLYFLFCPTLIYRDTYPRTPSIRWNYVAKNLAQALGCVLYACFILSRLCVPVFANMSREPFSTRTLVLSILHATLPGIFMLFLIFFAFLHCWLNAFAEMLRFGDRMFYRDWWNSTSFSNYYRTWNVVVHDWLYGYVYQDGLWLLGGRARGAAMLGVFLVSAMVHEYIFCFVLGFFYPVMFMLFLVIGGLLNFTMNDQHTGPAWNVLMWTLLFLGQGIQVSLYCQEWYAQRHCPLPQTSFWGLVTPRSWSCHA

Row | pIC50 [1] | pIC50 [4] | Structure (SMILES) | Change [2] [%] | Change [3] [%]
1 | 5.96 | – | CCCCCCCC/C=C/CCCCCCCC(=O)Nc1cc(OC)c(OC)cc1OC | – | –
2 | 6.59 | – | CCCCCCCCCCC(C)(C)C(=O)Nc1c(F)cc(F)cc1F | – | –
3 | 7.64 | – | CCCCCCCC/C=C/CCCCCCCC(=O)Nc1c(C)cccc1C(C)C | – | -45
4 | 5.10 | – | CCCCCCCC/C=C/CCCCCCCC(=O)Nc1ccccc1OC | – | –
5 | – | 7.29 | CCCCCCCC/C=C/CCCCCCCC(=O)Nc1c(OC)cc(OC)cc1OC | – | -38
6 | – | 5.35 | CCCCCCCC/C=C/CCCCCCCC(=O)Nc1ccc(OC)c(OC)c1 | – | –
7 | 5.04 | – | CCCCCCCC/C=C/CCCCCCCC(=O)Nc1ccc(C)cc1C(=O)OC | – | –
8 | 6.28 | – | CCCCCCCC/C=C/CCCCCCCC(=O)Nc1cc(Cl)c(OC)cc1OC | – | -7
9 | 7.70 | – | CCCCCCCC/C=C/CCCCCCCC(=O)Nc1c(C)cccc1OC | – | -30
10 | 7.22 | – | CCCCCCCC/C=C/CCCCCCCC(=O)Nc1cc(C(=O)OC)c(C)cc1C | – | -41
11 | 4.92 | – | CCCCCCCC/C=C/CCCCCCCC(=O)Nc1cccc(C)c1[N+](=O)[O-] | – | –
12 | 5.92 | – | CCCCCCCC/C=C/CCCCCCCC(=O)Nc1ccccc1CC | – | –
13 | – | 7.37 | CCCCCCCC/C=C\CCCCCCCC(=O)Nc1c(C)cccc1C | – | -38
14 | 6.22 | – | CCCCCCCC/C=C/CCCCCCCC(=O)Nc1ccccc1C(C)C | – | –
15 | 6.82 | – | CCCCCCCC/C=C/CCCCCCCC(=O)Nc1c(O)cc(OC)cc1OC | – | –
16 | 7.77 | – | CCCCCCCC/C=C/CCCCCCCC(=O)Nc1c(CC)cccc1CC | – | -51
17 | – | 5.20 | CCCCCCCC/C=C/CCCCCCCC(=O)Nc1c(F)cc(F)cc1F | – | 2
18 | 8.15 | – | CCCCCCCC/C=C/CCCCCCCC(=O)Nc1c(C(C)C)cccc1C(C)C | – | -21
19 | 7.82 | – | CCCCCCCC/C=C/CCCCCCCC(=O)Nc1c(C)cccc1OCC | – | -45
20 | 6.15 | – | CCCCCCCC/C=C/CCCCCCCC(=O)Nc1c(C)cc(C)cc1C | – | -27
21 | 4.49 | – | CCCCCCCC/C=C/CCCCCCCC(=O)Nc1ccc(F)cc1F | – | -19
22 | 4.12 | – | CCCCCCCC/C=C/CCCCCCCC(=O)Nc1ccccc1Cl | – | –
23 | 5.96 | – | CCCCCCCC/C=C/CCCCCCCC(=O)Nc1cc(C(=O)OC)c(OC)cc1OC | – | –
24 | 7.52 | – | CCCCCCCC/C=C/CCCCCCCC(=O)Nc1c(Cl)cc(Cl)cc1Cl | – | -44
25 | 5.52 | – | CCCCCCCC/C=C/CCCCCCCC(=O)Nc1ccc(OC)cc1OC | – | –

Second part, the molecule before the results:

Row | Structure (SMILES) | pIC50 [1] | pIC50 [4] | Change [2] [%] | Change [3] [%]
26 | CCCCCCCCCCC(C)(C)C(=O)Nc1ccc(C)c(C)c1 | 5.78 | – | – | –
27 | CCCCCCCCCCC1(C(=O)Nc2c(OC)cc(OC)cc2OC)CCCC1 | 7.49 | – | 45 | -67
28 | CCCCCCCCCCC(C)(C)C(=O)Nc1c(C)cccc1OCC | 6.74 | – | – | –
29 | CCCCCCCC/C=C/CCCCCCCC(=O)Nc1ccccc1-c1ccccc1 | 6.04 | – | – | –
30 | CCCCCCCCCCC1(C(=O)Nc2c(OC)cc(OC)cc2OC)CCCCC1 | 7.15 | – | – | -43
31 | CCCCCCCCCCCCCCCC(=O)Nc1c(OC)cc(OC)cc1OC | 7.27 | – | – | -38
32 | CCCCCCCCCCC(CC)(CC)C(=O)Nc1c(OC)cc(OC)cc1OC | 7.01 | – | – | –
33 | CCCCCCCCCCC(C)(C)C(=O)Nc1cc(C(=O)OC)ccc1OC | 6.89 | – | – | –
34 | CCCCCCCCCCC1(C(=O)Nc2c(OC)cc(OC)cc2OC)CCC1 | 7.41 | – | 73 | -57
35 | CCCCCCCCCCC(CC)C(=O)Nc1c(OC)cc(OC)cc1OC (configuration not stated) | – | 7.14 | – | –
36 | CCCCCCCCCCC1(C(=O)Nc2c(OC)cc(OC)cc2OC)CCCCCC1 | 7.03 | – | 9 | -42
37 | CCCCCCCCCCCCC(C)(C)C(=O)Nc1c(OC)cc(OC)cc1OC | 7.20 | – | 19 | -45
38 | C=C(CCCCCCCCCC)C(=O)Nc1c(OC)cc(OC)cc1OC | 6.70 | – | – | –
39 | CCCCCCCCCCC(C)(C)C(=O)Nc1c(C)cccc1C | 5.89 | – | – | –
40 | CCCCCCCCCCC(C)(C)C(=O)Nc1c(C)cccc1C(C)C | 6.62 | – | – | –
41 | CCCCCCCCCCC(C)(C)C(=O)Nc1c(CC)cccc1CC | 6.41 | – | – | –
42 | CCCCCCCCCCC(C)(C)C(=O)Nc1c(C(C)C)cccc1C(C)C | 6.68 | – | – | –
43 | CCCCCCCC/C=C/CCCCCCC(C)(C)C(=O)Nc1c(OC)cc(OC)cc1OC | 7.36 | – | – | -60
44 | CCCCCCCCCCC(C)C(=O)Nc1c(OC)cc(OC)cc1OC (configuration not stated) | – | 7.05 | – | –
45 | CCCCCCCCCCCCCCCCC(C)(C)C(=O)Nc1c(OC)cc(OC)cc1OC | 7.06 | – | 13 | -34
46 | CCCCCCCCCCC(C)(C)C(=O)Nc1c(C)cccc1Cl | 6.12 | – | – | –
47 | CCCCCCCC(C)(C)C(=O)Nc1c(OC)cc(OC)cc1OC | 6.74 | – | 2 | -13
48 | CCCCCCCCCCCCC(CC)C(=O)Nc1c(OC)cc(OC)cc1OC (configuration not stated) | 7.28 | – | – | -11
49 | CCCCCCCC/C=C/CCCCCCCC(=O)Nc1ccccc1C(=O)c1ccccc1 | < 5.00 | – | – | –

Row | Structure (SMILES) | pIC50 [1] | pIC50 [4] | Change [2] [%] | Change [3] [%]
50 | CCCCCCCC/C=C/CCCCCCCC(=O)Nc1cccc2c1CCCC2 | 6.46 | – | – | –
51 | CCCCCCCC/C=C/CCCCCCCC(=O)Nc1ccc(CC(=O)OCC)c(C)c1 | 5.52 | – | – | -10
52 | CCCCCCCCCCC(C)(C)C(=O)Nc1c(C)cc(C)cc1C | 6.71 | – | – | –
53 | CCCCCCCCCCC(C)(C)C(=O)Nc1c(O)cc(OC)cc1OC | 6.23 | – | – | –
54 | CCCCCCCCCCCCCCC(C)(C)C(=O)Nc1c(OC)cc(OC)cc1OC | 7.36 | – | 26 | -55
55 | CCCCCCCCCCCCCCC1(C(=O)Nc2c(OC)cc(OC)cc2OC)CC1 | 7.31 | – | 16 | -43
56 | CCCCCCCCCCCCCC(=O)Nc1c(OC)cc(OC)cc1OC | 6.72 | – | – | -44
57 | CCCCCCCCCCC(C)(C)C(=O)Nc1c(OC)cc(OC)cc1OCCCCCCC | 6.85 | – | – | –
58 | CCCCCCCC/C=C/CCCCCCCC(=O)Nc1cccc(C(=O)OC)c1C | < 5.30 | – | – | –
59 | CCCCCCCCCCCCCCC(C)C(=O)Nc1c(OC)cc(OC)cc1OC (configuration not stated) | 7.51 | – | – | –
60 | CCCCCCCCCCCCC(C)C(=O)Nc1c(OC)cc(OC)cc1OC (configuration not stated) | – | – | – | -39
61 | CCCCCCCCCCC(C)(C)C(=O)Nc1ccc(C)cc1C | 6.17 | – | – | –
62 | CCCCCCCCCCCCC1(C(=O)Nc2c(OC)cc(OC)cc2OC)CC1 | 7.24 | – | 27 | -40
63 | CCCCCCCCC(C)(C)C(=O)Nc1c(OC)cc(OC)cc1OC | 7.23 | – | 53 | -43
64 | CCCCCCCCCCCCCCCCCC(=O)Nc1c(OC)cc(OC)cc1OC | 7.28 | – | 31 | -11
65 | CCCCCCCCCCC(C)(C)C(=O)Nc1c(C)cccc1OC | 6.68 | – | – | –
66 | CCCCCCCCCCC(C)(C)C(=O)Nc1c(OC)cc(OC)cc1OCC(=O)OC | 5.64 | – | – | –
67 | CCCCCCCC/C=C/CCCCCCC(C)C(=O)Nc1c(OC)cc(OC)cc1OC (configuration not stated) | 7.44 | – | – | -40
68 | CCCCCCCC/C=C/CCCCCCCC(=O)Nc1cc(C(=O)OC)ccc1OC | 6.37 | – | – | –
69 | CCCCCCCCCCC(C)(C)C(=O)Nc1c(C)cc(Br)cc1C | 6.39 | – | – | –
70 | CCCCCCCCCCC(C)(C)C(=O)Nc1c(OC)cc(OC)cc1OCC(=O)O | < 6.00 | – | – | –
71 | CCCCCCCCCCCCCCC(=O)Nc1c(OC)cc(OC)cc1OC | 7.19 | – | – | –
72 | CCCCCCCCCCC(C)(C)C(=O)Nc1c(OC)cc(OC)cc1OC [CL-976] | – | – | 94 | –
73 | CCCCCCCCCC(C)(C)C(=O)Nc1c(OC)cc(OC)cc1OC | – | 7.23 | 86 | -53
